{
  "source": "ChEMBL document CHEMBL3098117",
  "about": "“Identification and optimization of an aminoalcohol-carbazole series with antimalarial properties” (ACS Med Chem Lett, 2013)",
  "key": {"[1]": {"molecular_target": "Sodium channel protein type 5 subunit alpha (Homo sapiens, UniProt Q14524)", "sequence (Q14524 whole entry)": "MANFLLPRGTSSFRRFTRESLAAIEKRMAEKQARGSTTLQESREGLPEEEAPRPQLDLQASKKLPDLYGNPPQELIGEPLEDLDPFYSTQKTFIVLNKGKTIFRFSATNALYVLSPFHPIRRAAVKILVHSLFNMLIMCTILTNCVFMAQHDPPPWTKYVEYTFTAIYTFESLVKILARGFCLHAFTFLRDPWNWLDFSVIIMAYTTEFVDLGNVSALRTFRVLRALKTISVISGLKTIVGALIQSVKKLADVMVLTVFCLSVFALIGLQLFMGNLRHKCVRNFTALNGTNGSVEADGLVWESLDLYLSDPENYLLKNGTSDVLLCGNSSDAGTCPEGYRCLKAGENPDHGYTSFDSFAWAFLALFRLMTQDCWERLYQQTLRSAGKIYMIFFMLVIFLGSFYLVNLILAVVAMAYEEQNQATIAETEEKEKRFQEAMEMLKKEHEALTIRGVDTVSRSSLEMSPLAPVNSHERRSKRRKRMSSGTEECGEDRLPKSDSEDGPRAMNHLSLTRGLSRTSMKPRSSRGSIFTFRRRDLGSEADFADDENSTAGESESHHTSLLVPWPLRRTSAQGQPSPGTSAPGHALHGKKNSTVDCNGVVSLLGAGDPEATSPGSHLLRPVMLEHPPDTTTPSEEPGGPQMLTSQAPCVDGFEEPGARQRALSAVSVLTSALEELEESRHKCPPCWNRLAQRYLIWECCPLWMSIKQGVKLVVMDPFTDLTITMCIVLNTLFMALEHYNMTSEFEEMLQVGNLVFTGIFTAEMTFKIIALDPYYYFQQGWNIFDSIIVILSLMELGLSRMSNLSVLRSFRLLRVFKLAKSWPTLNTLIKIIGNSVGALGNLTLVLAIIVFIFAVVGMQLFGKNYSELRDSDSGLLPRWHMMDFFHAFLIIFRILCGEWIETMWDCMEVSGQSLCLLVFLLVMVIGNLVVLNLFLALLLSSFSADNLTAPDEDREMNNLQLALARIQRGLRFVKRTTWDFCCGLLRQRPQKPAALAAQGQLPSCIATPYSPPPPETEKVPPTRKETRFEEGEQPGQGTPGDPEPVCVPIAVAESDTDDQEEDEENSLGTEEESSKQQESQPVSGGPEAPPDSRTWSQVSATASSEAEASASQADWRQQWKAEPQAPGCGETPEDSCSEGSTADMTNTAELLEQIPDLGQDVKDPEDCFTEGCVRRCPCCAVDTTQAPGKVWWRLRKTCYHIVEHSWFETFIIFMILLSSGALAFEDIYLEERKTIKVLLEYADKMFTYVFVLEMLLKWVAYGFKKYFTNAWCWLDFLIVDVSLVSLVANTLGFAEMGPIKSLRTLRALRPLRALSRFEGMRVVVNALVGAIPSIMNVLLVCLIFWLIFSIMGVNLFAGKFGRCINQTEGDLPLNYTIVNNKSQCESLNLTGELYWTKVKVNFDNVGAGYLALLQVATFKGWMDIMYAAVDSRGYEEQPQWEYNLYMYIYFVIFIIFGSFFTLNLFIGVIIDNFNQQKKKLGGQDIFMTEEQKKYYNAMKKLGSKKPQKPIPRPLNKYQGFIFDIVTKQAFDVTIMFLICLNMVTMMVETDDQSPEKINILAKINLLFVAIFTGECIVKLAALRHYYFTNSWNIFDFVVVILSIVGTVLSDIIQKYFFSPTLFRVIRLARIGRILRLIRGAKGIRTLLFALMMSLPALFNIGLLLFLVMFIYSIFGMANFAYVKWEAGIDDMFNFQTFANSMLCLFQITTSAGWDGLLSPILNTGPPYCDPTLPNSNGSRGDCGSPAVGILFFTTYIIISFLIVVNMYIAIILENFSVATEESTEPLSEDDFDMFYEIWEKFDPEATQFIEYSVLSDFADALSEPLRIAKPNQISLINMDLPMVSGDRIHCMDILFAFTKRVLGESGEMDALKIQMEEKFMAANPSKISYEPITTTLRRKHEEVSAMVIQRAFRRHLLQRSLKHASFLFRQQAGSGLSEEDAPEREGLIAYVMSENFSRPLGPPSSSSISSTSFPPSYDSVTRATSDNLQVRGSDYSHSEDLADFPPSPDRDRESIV", "test": "Inhibition of human Nav1.5 channel"}, "Plasmodium falciparum [2]": {"test_system": "Plasmodium falciparum", "test": "Antimalarial activity against chloroquine, pyrimethamine, sulfadoxine, quinine and mefloquine-sensitive Plasmodium falciparum D6", "format": "functional, organism-based"}, "Plasmodium berghei [3]": {"test_system": "Plasmodium berghei", "test": "Antimalarial activity against Plasmodium berghei ANKA expressing GFP infected in NMRI mouse assessed as effect on mouse survival at 10 mg/kg/day, po qd for 4 days measured at 24 hrs after last dose", "format": "functional, organism-based", "outline": "(§1)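 P. berghei-infected mice dosed orally once daily on days 0–3, first dose 4 h postinfection, at 3, 10, 30 and 100 mg/kg/day. Red blood cell parasitemia and plasma exposure measured on day 4, 24 h after last dose; ED50 derived from dose-response; survival then monitored for 26 further days as mean survival days.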"}, "[4]": {"test": "Genotoxicity in micronucleus (unknown origin)"}, "[5]": {"molecular_target": "T1, Potassium/sodium hyperpolarization-activated cyclic nucleotide-gated channel 4 (Homo sapiens) (UniProt Q9Y3Q4)", "T1 sequence (whole entry)": "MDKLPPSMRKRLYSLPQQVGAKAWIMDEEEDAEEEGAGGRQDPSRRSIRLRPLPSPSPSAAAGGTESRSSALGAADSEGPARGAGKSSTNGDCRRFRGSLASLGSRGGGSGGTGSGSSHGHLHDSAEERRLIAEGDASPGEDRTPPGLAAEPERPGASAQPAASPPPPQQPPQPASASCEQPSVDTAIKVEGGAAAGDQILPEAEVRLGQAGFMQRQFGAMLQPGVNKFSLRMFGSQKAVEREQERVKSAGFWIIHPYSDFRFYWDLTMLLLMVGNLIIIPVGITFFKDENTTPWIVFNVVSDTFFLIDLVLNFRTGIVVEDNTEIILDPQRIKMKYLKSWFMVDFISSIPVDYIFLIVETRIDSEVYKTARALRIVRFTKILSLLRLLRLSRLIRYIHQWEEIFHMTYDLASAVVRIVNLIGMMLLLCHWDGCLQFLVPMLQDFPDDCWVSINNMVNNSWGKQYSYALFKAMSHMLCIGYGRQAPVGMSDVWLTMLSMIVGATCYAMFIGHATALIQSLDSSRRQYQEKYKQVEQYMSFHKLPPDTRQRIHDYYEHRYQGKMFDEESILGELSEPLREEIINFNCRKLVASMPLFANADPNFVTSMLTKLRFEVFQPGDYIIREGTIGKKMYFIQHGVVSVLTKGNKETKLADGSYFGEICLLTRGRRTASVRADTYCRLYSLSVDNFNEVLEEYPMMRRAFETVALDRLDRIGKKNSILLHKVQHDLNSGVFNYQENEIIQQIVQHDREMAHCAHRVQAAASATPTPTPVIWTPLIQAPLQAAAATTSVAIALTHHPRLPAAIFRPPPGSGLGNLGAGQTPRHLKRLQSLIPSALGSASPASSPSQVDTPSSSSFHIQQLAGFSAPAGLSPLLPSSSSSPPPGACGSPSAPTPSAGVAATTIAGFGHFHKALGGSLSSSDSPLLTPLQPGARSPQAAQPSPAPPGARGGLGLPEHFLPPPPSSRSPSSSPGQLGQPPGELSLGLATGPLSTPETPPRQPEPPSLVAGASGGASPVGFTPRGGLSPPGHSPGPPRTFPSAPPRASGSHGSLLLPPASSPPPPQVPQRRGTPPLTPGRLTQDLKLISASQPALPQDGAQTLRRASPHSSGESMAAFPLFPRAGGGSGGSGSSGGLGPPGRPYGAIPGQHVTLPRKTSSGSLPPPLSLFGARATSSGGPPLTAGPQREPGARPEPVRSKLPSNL", "test": "Inhibition of human HCN4 channel"}, "[6]": {"test": "Oral bioavailability in NMRI mouse at 5 mg/kg by LC-MS/MS analysis", "format": "ADME, organism-based", "details": "in vivo"}, "Salmonella typhimurium": {"test_system": "Salmonella typhimurium", "test": "Mutagenic activity in Salmonella typhimurium by Ames test under metabolic conditions", "format": "toxicity, organism-based", "details": "salmonella enterica subsp. enterica serovar typhimurium"}, "Cytochrome P450 2C9": {"molecular_target": "Cytochrome P450 2C9 (Homo sapiens, UniProt P11712)", "sequence (P11712 whole entry)": "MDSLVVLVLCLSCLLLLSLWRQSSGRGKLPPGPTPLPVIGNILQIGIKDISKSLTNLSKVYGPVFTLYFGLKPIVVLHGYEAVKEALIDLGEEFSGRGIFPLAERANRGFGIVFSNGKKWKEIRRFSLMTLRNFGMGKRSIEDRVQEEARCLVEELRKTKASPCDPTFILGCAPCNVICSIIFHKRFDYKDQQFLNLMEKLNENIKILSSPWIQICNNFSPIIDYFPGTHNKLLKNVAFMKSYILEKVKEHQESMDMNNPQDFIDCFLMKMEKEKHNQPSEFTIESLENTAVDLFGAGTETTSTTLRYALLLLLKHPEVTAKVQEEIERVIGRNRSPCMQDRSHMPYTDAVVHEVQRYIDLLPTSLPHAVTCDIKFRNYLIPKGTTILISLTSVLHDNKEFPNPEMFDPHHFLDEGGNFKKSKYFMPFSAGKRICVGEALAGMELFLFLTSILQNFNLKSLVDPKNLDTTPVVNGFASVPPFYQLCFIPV", "test": "Inhibition of human recombinant CYP2C9 expressed in baculovirus-infected insect cells preincubated for 15 mins followed by substrate addition measured after 30 mins by luminescence assay", "format": "ADME", "details": "recombinant enzyme, 0.5 h"}, "Plasmodium falciparum [7]": {"test_system": "Plasmodium falciparum", "test": "Antimalarial activity against chloroquine, pyrimethamine, cycloguanil-resistant Plasmodium falciparum 7G8", "format": "functional, organism-based"}, "Plasmodium berghei [8]": {"test_system": "Plasmodium berghei", "test": "Antimalarial activity against Plasmodium berghei ANKA expressing GFP infected in po dosed NMRI mouse assessed as reduction in parasitemia administered qd for 4 days measured at 24 hrs after last dose", "format": "functional", "outline": "as §1"}, "Cytochrome P450 1A2": {"molecular_target": "T2, Cytochrome P450 1A2 (Homo sapiens, UniProt P05177)", "T2 sequence (P05177 whole entry)": "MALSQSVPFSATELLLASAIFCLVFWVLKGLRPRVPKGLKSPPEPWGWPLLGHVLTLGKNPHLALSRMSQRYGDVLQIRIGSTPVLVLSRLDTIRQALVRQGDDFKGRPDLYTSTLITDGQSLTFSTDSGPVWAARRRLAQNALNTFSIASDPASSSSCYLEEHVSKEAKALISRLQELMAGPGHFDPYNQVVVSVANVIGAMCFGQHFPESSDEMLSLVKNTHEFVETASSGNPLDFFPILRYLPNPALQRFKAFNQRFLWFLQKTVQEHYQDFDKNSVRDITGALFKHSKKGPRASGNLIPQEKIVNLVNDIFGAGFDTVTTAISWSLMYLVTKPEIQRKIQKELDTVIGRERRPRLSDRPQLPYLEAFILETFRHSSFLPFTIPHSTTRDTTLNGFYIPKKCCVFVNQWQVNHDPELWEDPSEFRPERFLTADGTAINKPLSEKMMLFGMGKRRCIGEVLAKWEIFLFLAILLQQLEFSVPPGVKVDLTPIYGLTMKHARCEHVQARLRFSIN", "test": "Inhibition of human recombinant CYP1A2 expressed in baculovirus-infected insect cells preincubated for 15 mins followed by substrate addition measured after 30 mins by luminescence assay", "format": "ADME", "details": "recombinant enzyme, 0.5 h"}, "Plasmodium falciparum [9]": {"test_system": "Plasmodium falciparum", "test": "Antimalarial activity against chloroquine, pyrimethamine, sulfadoxine and quinine-resistant Plasmodium falciparum W2", "format": "functional, organism-based"}, "[10]": {"molecular_target": "Voltage-dependent L-type calcium channel subunit alpha-1C (Homo sapiens, UniProt Q13936)", "sequence (Q13936 whole entry)": "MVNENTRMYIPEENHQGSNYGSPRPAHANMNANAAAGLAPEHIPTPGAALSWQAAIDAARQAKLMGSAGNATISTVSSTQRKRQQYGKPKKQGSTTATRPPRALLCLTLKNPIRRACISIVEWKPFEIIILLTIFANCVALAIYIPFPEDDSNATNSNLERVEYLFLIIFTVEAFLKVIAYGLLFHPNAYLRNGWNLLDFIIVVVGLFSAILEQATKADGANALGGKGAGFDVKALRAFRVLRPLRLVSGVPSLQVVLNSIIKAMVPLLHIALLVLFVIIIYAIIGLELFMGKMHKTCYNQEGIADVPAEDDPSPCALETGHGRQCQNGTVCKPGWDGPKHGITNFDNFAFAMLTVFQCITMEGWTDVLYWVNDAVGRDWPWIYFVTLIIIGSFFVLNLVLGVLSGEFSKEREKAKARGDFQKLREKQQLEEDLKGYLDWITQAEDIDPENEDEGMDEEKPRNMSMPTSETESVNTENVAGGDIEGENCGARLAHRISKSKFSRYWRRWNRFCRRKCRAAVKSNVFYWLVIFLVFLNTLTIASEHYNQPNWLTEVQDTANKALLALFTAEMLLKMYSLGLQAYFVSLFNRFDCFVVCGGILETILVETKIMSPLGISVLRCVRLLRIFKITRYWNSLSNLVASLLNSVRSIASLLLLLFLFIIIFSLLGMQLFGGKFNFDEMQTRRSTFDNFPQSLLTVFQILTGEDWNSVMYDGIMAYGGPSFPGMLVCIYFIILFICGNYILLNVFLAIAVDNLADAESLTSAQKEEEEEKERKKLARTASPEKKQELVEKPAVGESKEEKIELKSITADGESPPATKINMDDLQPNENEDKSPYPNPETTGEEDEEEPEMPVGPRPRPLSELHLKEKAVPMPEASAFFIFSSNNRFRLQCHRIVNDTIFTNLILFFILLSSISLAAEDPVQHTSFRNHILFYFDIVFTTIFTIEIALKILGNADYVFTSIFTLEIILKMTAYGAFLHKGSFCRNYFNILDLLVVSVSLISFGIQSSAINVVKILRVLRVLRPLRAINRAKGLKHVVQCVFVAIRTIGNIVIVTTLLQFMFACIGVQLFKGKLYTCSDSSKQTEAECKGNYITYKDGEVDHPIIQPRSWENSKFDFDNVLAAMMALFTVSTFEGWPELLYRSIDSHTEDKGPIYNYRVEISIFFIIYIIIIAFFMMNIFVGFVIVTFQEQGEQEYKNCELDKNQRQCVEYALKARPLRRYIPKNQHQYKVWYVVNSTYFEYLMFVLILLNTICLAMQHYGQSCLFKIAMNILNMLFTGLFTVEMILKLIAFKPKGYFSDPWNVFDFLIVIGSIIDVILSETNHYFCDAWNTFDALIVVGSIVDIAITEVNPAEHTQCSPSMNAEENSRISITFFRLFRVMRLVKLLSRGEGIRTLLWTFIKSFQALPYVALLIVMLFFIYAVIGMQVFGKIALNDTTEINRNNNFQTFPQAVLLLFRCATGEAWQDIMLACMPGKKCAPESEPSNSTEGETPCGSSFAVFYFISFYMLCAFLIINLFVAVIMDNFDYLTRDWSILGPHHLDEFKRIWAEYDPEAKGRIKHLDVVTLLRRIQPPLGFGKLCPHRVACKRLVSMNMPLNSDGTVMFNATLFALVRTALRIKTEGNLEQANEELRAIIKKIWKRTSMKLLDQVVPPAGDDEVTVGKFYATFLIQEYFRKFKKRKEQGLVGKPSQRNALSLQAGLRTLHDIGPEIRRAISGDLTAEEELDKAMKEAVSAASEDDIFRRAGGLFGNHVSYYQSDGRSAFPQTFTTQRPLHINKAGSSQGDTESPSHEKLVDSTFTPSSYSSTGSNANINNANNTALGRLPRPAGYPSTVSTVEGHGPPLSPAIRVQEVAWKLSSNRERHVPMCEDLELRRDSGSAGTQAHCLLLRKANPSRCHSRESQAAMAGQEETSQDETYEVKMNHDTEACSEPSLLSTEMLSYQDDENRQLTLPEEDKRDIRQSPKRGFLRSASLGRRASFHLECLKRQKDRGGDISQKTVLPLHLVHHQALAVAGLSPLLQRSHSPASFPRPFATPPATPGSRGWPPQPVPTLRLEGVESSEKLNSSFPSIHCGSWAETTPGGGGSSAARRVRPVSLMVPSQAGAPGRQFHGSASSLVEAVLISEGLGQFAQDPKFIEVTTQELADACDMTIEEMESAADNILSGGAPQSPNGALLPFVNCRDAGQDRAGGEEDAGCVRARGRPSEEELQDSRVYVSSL", "test": "Inhibition of human Cav1.2 channel"}, "[11]": {"molecular_target": "T3, Inward rectifier potassium channel 2 (Homo sapiens, UniProt P63252)", "T3 sequence (P63252 whole entry)": "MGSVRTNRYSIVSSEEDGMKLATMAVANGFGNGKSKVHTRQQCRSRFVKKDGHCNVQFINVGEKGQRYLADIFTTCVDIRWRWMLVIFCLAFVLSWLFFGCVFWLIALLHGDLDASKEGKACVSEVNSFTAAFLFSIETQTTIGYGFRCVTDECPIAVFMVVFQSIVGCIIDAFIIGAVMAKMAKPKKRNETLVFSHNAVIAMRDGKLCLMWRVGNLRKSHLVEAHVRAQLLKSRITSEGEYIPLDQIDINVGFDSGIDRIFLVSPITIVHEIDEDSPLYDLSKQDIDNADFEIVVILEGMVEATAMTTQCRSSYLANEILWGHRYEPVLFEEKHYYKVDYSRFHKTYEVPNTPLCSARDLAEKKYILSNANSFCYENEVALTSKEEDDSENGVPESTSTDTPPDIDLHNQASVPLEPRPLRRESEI", "test": "Inhibition of human Kir2.1 channel"}},
  "note": "Activity calls are given as the source filed them. The calls are words filed in the database; no cut-off is given here.",
  "data": [
    {"smiles": "OC(CNC1CCCCC1)Cn1c2ccc(Br)cc2c2cc(Br)ccc21", "note": "(racemic)", "values": [
      {"measurement": "inhibition (INH)", "setting": "[1]", "value": "Not Active"},
      {"measurement": "Activity", "setting": "Plasmodium falciparum [2]", "value": "Active"},
      {"measurement": "Activity", "setting": "Plasmodium berghei [3]", "value": "inactive"},
      {"measurement": "Activity", "setting": "[4]", "value": "Non-toxic"},
      {"measurement": "inhibition", "setting": "[5]", "value": "inactive"},
      {"measurement": "bioavailability", "setting": "[6]", "value": 50, "unit": "%"},
      {"measurement": "Activity", "setting": "Salmonella typhimurium", "value": "Non-toxic"},
      {"measurement": "inhibition (INH)", "setting": "Cytochrome P450 2C9", "value": "Active"},
      {"measurement": "Activity", "setting": "Plasmodium falciparum [7]", "value": "Active"},
      {"measurement": "Activity", "setting": "Plasmodium berghei [8]", "value": "Dose dependent effect"},
      {"measurement": "ED50", "setting": "Plasmodium berghei [8]", "value": 11.4, "unit": "mg/kg/day"},
      {"measurement": "inhibition (INH)", "setting": "Cytochrome P450 1A2", "value": "Active"},
      {"measurement": "Activity", "setting": "Plasmodium falciparum [9]", "value": "Active"},
      {"measurement": "inhibition (INH)", "setting": "[10]", "value": "Not Active"},
      {"measurement": "inhibition (INH)", "setting": "[11]", "value": "Not Active"}
    ]}
  ]
}
